The record followed here is ChEMBL document CHEMBL1149396, “In silico design and synthesis of piperazine-1-pyrrolidine-2,5-dione scaffold-based novel malic enzyme inhibitors” (Bioorg Med Chem Lett, 2006).

Each structure is given as a SMILES string.

The assay concerns the target T1, NADP-dependent malic enzyme (Homo sapiens, UniProt P48163).
T1 sequence (P48163 whole entry): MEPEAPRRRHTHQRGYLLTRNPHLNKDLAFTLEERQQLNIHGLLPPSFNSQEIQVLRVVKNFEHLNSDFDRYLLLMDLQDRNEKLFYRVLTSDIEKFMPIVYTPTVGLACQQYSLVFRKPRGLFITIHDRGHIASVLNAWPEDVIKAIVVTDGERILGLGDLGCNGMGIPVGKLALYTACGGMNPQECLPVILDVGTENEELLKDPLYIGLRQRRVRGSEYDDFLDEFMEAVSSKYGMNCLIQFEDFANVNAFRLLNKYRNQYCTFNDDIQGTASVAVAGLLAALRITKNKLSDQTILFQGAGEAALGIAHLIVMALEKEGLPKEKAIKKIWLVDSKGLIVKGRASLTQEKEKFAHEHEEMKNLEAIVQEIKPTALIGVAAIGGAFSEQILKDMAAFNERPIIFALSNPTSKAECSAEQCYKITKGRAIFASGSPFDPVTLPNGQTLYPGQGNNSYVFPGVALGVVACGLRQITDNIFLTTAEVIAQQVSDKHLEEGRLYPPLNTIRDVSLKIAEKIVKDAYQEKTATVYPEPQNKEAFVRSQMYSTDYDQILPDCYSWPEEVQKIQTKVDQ
Description: Inhibitory activity against cytosolic malic enzyme. Summed up:
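Coupled endpoint assay. Enzyme pre-incubated with compound 45 min at room temperature in 85 mM Tris pH 7.5 containing 2 mM malic acid and 5 mM MnCl2. Reaction started with 124 µM NADP, run 30 min at room temperature, stopped with 0.5 M EDTA. NADPH formed read via MTS/PMS reduction to formazan, absorbance at 492 nm.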
The term IC50 denotes the concentration needed to halve the response being measured. Low readings indicate higher potency, high ones lower potency. On to `COc1ccc(N2CCN(C3CC(=O)N(c4cccc(Cl)c4Cl)C3=O)CC2)cc1` (stereo not given), for which the IC50 was > 20 µM.

`O=C1CC(N2CCN(c3cccc(C(F)(F)F)c3)CC2)C(=O)N1c1ccccc1` (stereo not given): the IC50 came out at 3.15 µM.

`COc1ccc(N2CCN(C3CC(=O)N(Cc4ccccc4)C3=O)CC2)cc1` (stereo not given): the IC50 was > 20 µM.

The molecule `O=C1CC(N2CCN(c3cccc(O)c3)CC2)C(=O)N1Cc1ccccc1` (stereo not given) came in with an IC50 of 10 µM.

In turn, `O=C1CC(N2CCN(c3ccc(F)cc3)CC2)C(=O)N1c1ccccc1` (stereo not given) displayed an IC50 of 10 µM.

On to `O=C1CC(N2CCN(c3ccccc3O)CC2)C(=O)N1Cc1ccccc1` (stereo not given), for which the IC50 is > 20 µM.

In turn, `O=C1CC(N2CCN(c3ccc(O)cc3)CC2)C(=O)N1Cc1ccccc1` (stereo not given) displayed an IC50 of 0.45 µM.

Regarding `Cc1ccc(N2C(=O)CC(N3CCN(c4ccc(O)cc4)CC3)C2=O)cc1Cl` (stereo not given), half-maximal inhibition (IC50) was put at 0.56 µM. This IC50 and that of the molecule before are within 1.5-fold of each other.

Regarding `COc1ccc(N2CCN(C3CC(=O)N(c4ccccc4)C3=O)CC2)cc1` (stereo not given), the IC50 was > 20 µM.

`O=C1CC(N2CCN(c3ccc(O)cc3)CC2)C(=O)N1c1ccccc1` (stereo not given) showed a 50% inhibitory concentration (IC50) of 0.15 µM.
